In assay [1] the test system is Mus musculus. Put plainly: Anticonvulsant activity in ip dosed Albino mouse by PIC test. The format is functional, organism-based. The method, boiled down: (§1)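 Mice of matched age and weight, 12-h light/dark cycle, food and water ad libitum. Dosing ip in 30% PEG 400 and 10% water at 0.01 ml/g body weight. PIC and PTZ seizure tests run by NIH antiepileptic drug development program standard procedures.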

Assay [2] has as its system Mus musculus. Put plainly: Anticonvulsant activity in ip dosed Albino mouse by MES test. The format is functional. The method, boiled down: (§2)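 Albino mice of matched age and weight, 12-h light/dark cycle, free food and water. Compound given ip in 30% PEG 400 and 10% water, 0.01 ml/g body weight. MES test by NIH antiepileptic drug development program standard procedures. ED50 from groups of six mice at several doses at time of peak effect; Litchfield–Wilcoxon with 95% confidence intervals.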

The test system of assay [3] is Mus musculus. Kind of assay: Anticonvulsant activity in ip dosed Albino mouse by PTZ test. It is filed as functional, organism-based. The method, boiled down: as §1
Assay [4] relates to Mus musculus. Kind of assay: Anticonvulsant activity in ip dosed Albino mouse assessed as time of peak effect by MES test. It is filed as functional. The method, boiled down: as §2

Active and inactive are the calls of the source. The rule behind the calls is not given here.

For the compound `O=S(=O)(NC1CC1)NC1CC1`, the result in assay [1], in assay [2] and in assay [3] was inactive.
`CCCCNS(=O)(=O)NCCCC` [BUTYL(BUTYLSULFAMOYL)AMINE]: the result in assay [1] and in assay [3] was inactive. Further, it took a dose of 295 µmol/kg to reach the 50% effect level in assay [2] (ED50). Moreover, in assay [4], the Activity came to 2 h.
Regarding `O=S(=O)(N1CCOCC1)N1CCOCC1`, the outcome in assay [1], in assay [2] and in assay [3] was inactive.
As for `O=S(=O)(NCc1ccccc1)NCc1ccccc1` [BENZYL(BENZYLSULFAMOYL)AMINE], the outcome in assay [1] and in assay [3] was inactive. The compound also displayed an ED50 in assay [2] of 238 µmol/kg. Further, the Activity in assay [4] turned out to be 2 h.
In turn, `O=S(=O)(NC1CCCCC1)NC1CCCCC1` yielded an ED50 in assay [2] of 151 µmol/kg. Also, the outcome in assay [3] was inactive. In assay [4], the Activity was 0.5 h.

Usually ED50 stands for the dose at which the effect has come halfway, by size or by number of responders. Higher therefore signals weaker potency.
